According to PMC3421229 (International Journal of Biological Sciences, 2012):

How the values were obtained:
[1] = target: T1, LdisPBP1 (Lymantria dispar, UniProt O16105); assay: fluorescence titration of 1-NPN with LdisPBP1; type: binding; settings: dissociation constant of the LdisPBP1/1-NPN complex
T1 sequence (O16105 20-162): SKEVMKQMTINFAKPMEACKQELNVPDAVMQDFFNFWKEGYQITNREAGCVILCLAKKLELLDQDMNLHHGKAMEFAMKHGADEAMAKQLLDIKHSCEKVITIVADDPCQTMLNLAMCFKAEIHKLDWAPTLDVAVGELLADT
In short: (§1)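 Recombinant His-tagged PBP from E. coli, Ni-resin and gel-filtration purified. A 2 μM protein solution in 50 mM Tris-HCl pH 7.3 or 50 mM Na2HPO4-citric acid pH 5.5 was titrated with 1-NPN (1 mM methanol stock) to 1–20 μM final. 25°C; excitation 337 nm, emission 370–470 nm, 10 nm slits. Kd calculated from the binding curve; three independent measurements.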

[2] = target: T2, LdisPBP2 (Lymantria dispar, UniProt O16106); assay: fluorescence titration of 1-NPN with LdisPBP2; type: binding; settings: dissociation constant of the LdisPBP2/1-NPN complex
T2 sequence (O16106 21-165): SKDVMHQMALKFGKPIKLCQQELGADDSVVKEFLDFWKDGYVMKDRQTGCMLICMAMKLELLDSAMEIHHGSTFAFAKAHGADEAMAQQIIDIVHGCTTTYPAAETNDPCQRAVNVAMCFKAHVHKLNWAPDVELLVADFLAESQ
In short: as §1

[3] = tested on: PBP1; settings: cited from earlier work
[4] = target: T1, LdisPBP1; assay: competitive fluorescence binding assay with 1-NPN as probe, LdisPBP1
In short: (§2)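 N-terminally His-tagged recombinant PBP was expressed in E. coli BL21(DE3) (0.25 mM IPTG, 18°C overnight), then purified by Ni-resin and gel filtration. 2 μM protein plus 2 μM 1-NPN in 50 mM Tris-HCl pH 7.3 or 50 mM Na2HPO4-citric acid pH 5.5, at 25°C; ex 337 nm, em 370–470 nm. Competitors (1 mM methanol stock) at 2–20 μM. IC50 = half-maximal fluorescence reduction; Ki = IC50/(1+[1-NPN]/K1-NPN). Triplicates.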

[5] = target: T2, LdisPBP2; assay: competitive fluorescence binding assay with 1-NPN as probe, LdisPBP2
In short: as §2

[6] = tested on: male L.dispar; assay: initial field experiment, attraction of male moths; type: in vivo, Lymantria dispar; settings: initial field experiment (data not shown)
[7] = tested on: gypsy moth; settings: cited from earlier work
[8] = PBP1[Ki(μM)] pH5.5, pH 5.5, n=3, 2 μM protein and 1-NPN
[9] = PBP1[Ki(μM)] pH7.3, pH 7.3, n=3, 2 μM protein and 1-NPN
[10] = PBP2[Ki(μM)] pH5.5, pH 5.5, n=3, 2 μM protein and 1-NPN
[11] = PBP2[Ki(μM)] pH7.3, pH 7.3, n=3, 2 μM protein and 1-NPN

SMILES	Kd ([1]; pH 5.5) [nM]	Kd ([1]; pH 7.3) [nM]	Kd ([2]; pH 5.5) [nM]	Kd ([2]; pH 7.3) [nM]	binding preference of PBP1 for pheromone enantiomers [3]	Ki [4, 8] [µM]	Ki [4, 9] [µM]	Ki [5, 10] [µM]	Ki [5, 11] [µM]	attraction of male L.dispar compared with (+)-D alone [6]	effect on the pheromone [7]
c1ccc(Nc2cccc3ccccc23)cc1 [1-NPN, N-phenyl-1-naphthylamine]	1710 ± 200	1770 ± 310	8740 ± 2050	2030 ± 420							
CCCCCCCCCC[C@H]1O[C@H]1CCCCC(C)C [(-)-disparlure]					preferentially bound						
O=C(CCCCC(=O)OCC1CCC2OC2C1)OCC1CCC2OC2C1 (stereo not shown) [Bis, Bis(3,4-epoxycyclohexylmethyl) adipate]						2.2 ± 0.01	3.25 ± 0.02	3.54 ± 0.01	1.97 ± 0.01	reverse	
CCCCCCCCCCC1OC12CC2 (stereo not shown) [OXP1, 2-decyl-1-oxaspiro[2.2]pentane]						0.68 ± 0.01	1.87 ± 0.01	1.88 ± 0.02	1.85 ± 0.02		inhibited the effect of the pheromone
OCCCCC1OC12CC2 (stereo not shown) [OXP2, 4-(1-oxaspiro[2.2]pent-2-yl)butan-1-ol]						6.33 ± 0.18	2.99 ± 0.08	5.14 ± 0.06	2.46 ± 0.02		enhanced that of pheromone
O=Cc1ccccc1O [Sal, Salicylaldehyde]						3.05 ± 0.01	2.93 ± 0.02	6.06 ± 0.06	5.32 ± 0.07	reverse	
